Compound activity (PubChem BioAssay)
AHR act: AHR activators, primary screen, cell-based, luminescence, luciferase reporter, human; Aryl hydrocarbon receptor (Homo sapiens), P35869; 2.5% of 320,000 active; AHR-responsive luciferase reporter cells; activation, % at 5 µM; in the data active means activation above about 47%
Target sequence (P35869 whole entry, looked up): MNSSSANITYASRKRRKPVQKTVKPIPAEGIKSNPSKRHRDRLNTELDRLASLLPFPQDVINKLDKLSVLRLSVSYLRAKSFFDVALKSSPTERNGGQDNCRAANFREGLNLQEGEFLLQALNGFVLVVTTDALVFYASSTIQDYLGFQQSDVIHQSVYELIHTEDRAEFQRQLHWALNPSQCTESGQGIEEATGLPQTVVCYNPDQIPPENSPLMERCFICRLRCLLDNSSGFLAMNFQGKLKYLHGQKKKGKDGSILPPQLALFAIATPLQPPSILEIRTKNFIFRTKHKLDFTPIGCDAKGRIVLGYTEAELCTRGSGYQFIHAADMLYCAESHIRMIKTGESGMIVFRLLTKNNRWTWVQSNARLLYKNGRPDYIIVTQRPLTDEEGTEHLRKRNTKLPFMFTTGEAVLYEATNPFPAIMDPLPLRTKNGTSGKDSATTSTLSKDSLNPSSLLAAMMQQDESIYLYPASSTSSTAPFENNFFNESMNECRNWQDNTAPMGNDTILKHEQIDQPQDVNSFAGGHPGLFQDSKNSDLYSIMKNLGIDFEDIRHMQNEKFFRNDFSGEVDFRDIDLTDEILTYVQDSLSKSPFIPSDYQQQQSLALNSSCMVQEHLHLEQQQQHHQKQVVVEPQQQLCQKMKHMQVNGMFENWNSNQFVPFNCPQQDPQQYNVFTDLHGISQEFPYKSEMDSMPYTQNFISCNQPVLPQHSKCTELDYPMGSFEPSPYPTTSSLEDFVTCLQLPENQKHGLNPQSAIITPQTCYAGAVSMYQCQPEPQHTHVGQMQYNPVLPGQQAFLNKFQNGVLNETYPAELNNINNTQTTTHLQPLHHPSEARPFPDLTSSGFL
GAA850 FXN act: FXN promoter activators, primary screen, cell-based, luciferase luminescence, HEK293 lucGAA850 | HEK293 lucGAA850 FXN promoter luciferase reporter, 24 h; percent of 10 µM SAHA response | activation, % at 6 µM | 0.56% of 360,000 active;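 active means activation above the average of all compounds screened plus 3 SD, cutoff fixed separately per campaign, cut at about 7.5% in these data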
MC4R barr agon: MC4R agonists recruiting beta-arrestin, primary screen, cell-based, luminescence, agonist arm of biased-ligand search | Melanocortin receptor 4 (Homo sapiens), P32245 | U2OS MC4R beta-arrestin complementation; percent of melanotan II response, DMSO zero | activation, % at 8.9 µM | 0.98% of 360,000 active;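 active means activation above a per-plate cutoff, the mean activation of sample wells on that plate plus 3 SD, cut at about 8% in these data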
MC4R antagonist: MC4R antagonists of cAMP signaling, primary screen, cell-based, TR-FRET, antagonist arm of biased-ligand search; 0.48% of 360,000 active; Melanocortin receptor 4 (Homo sapiens), P32245; AID 540295, 2011; MC4R-expressing cells, MTII-stimulated cAMP, LANCE TR-FRET; inhibition, % at 6.5 µM;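 active means inhibition above its plate's cutoff, the mean of tested wells on that plate plus 3 SD, cut at about 29% in these data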
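Material: human MC4R-expressing U2OS cells. Probe or stimulus: Melanotan II challenge. Dosing: 6.5 µM single dose. Times: 30-min compound, 1-h challenge, 1-h detection, room temperature. Technique: TR-FRET with Eu-cAMP and labeled anti-cAMP, 671 nm. Replication: singlicate.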
HTR2A ag: mouse Htr2a agonists via beta-arrestin recruitment, primary screen, cell-based, luminescence; CHO-K1 mHTR2A beta-arrestin complementation; percent of 30 µM serotonin response; activation, % at 7.6 µM; 0.66% of 360,000 active;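 active means activation above a run cutoff, the mean activation of all tested compounds plus 3 SD, cut at about 14% in these data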
AHR act cf: AHR activators, confirmation, cell-based, luminescence, luciferase reporter, human; shares compounds with AHR act; 87% of 2,300 active; human cells, AHR-responsive luciferase reporter; AID 2845, 2010; activation, % at 9 µM; in the data active means activation above about 49%;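 further: HepG2 hepatoma cells carrying a DRE-driven firefly luciferase reporter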
PXR counter: human PXR activators, counter-screen for AHR activator project, cell-based, luciferase luminescence; activation, % at 11.6 µM; 88% of 2,300 active; cell-based PXR reporter; AID 434939, 2010; shares compounds with AHR act; in the data active means activation above about 11%;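 further: human hepatoma DPX-2 cells expressing full-length human PXR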
U2OS cAMP counter: nonselective cAMP signaling inhibitors, parental cells, counter-screen for MC4R biased antagonist project, cell-based, TR-FRET, U2OS, forskolin, triplicate | 26% of 1,600 active | AID 602193, 2012 | shares compounds with MC4R antagonist | LANCE TR-FRET | inhibition, % at 6.5 µM;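 active means mean inhibition over triplicates above the low-control well mean plus 3 SD, set per campaign, cut at about 13% in these data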;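 further: signal is single emission at 671 nm which falls as cellular cAMP rises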
MC4R cAMP antag: MC4R cAMP antagonists, retest, confirmation, cell-based, TR-FRET | MC4R-expressing cells, MTII-stimulated cAMP | shares compounds with MC4R antagonist | 27% of 1,600 active | inhibition, % at 6.5 µM | AID 602195, 2012; in the data active means inhibition above about 29%
MOR ag counter: OPRM1 agonists via beta-arrestin recruitment, confirmation, counter-screen for mouse HTR2A agonist project, cell-based, luminescence, single concentration | shares compounds with HTR2A ag | U2OS OPRM1 beta-arrestin PathHunter; DMSO 0%, DAMGO 9.3 µM 100% | activation, % at 9.3 µM | 5.3% of 2,300 active;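 active means mean activation above the mean of DMSO-only wells plus 3 SD, cut at about 0.5% in these data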
m5-HT2A ag conf: mouse HTR2A agonists, beta-arrestin recruitment, confirmation, cell-based, luminescence, CHO-K1 PathHunter, triplicate; DMSO 0%, 30 µM serotonin 100%; AID 624381, 2012; activation, % at 7.6 µM; shares compounds with HTR2A ag; 19% of 2,300 active;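 active means mean activation across triplicates above the hit threshold derived in the original primary screen, cut at about 15% in these data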
Each line names hits and unclear results; the compound was inactive in the other large screens (follow-up assays come after a bar, where shown). Shown are actives, neighbours in structure and some others; about 4.7% of the full set was active somewhere.

Clc1ccc(C(c2ccc(Cl)cc2)n2cc[n+](CC(OCc3ccc(Cl)cc3Cl)c3ccc(Cl)cc3Cl)c2)cc1 (stereo not given)	MC4R antagonist 61 | U2OS cAMP counter 20 | MC4R cAMP antag 71
O=C1NC(=O)N(Cc2ccc(F)cc2)C(=O)/C1=C\c1ccoc1	none
Cc1ccc(Cn2nc(C)c(C=O)c2Cl)cc1	MC4R antagonist 31 | U2OS cAMP counter inactive | MC4R cAMP antag inactive
Cc1nn(Cc2ccccc2)c(C)c1C=C1C(=O)NC(=S)NC1=O	none
CC12CCC3C(CC=C4CC5(CCC43C)OCCO5)C1CCC2=O (stereo not given)	MC4R antagonist 30 | U2OS cAMP counter inactive | MC4R cAMP antag inactive
Cc1cc([N+](=O)[O-])c2ccccc2[n+]1[O-]	MC4R antagonist 31 | U2OS cAMP counter inactive | MC4R cAMP antag 31
O=C(NCCN1CCC2(CC1)C(=O)NCN2c1cccc(F)c1)c1ccc2ccccc2c1	none (no result: AHR act, GAA850 FXN act, MC4R barr agon, MC4R antagonist)
O=C1NC(=O)C(=Cc2ccc(-c3ccc(Cl)cc3)o2)C(=O)N1	MC4R antagonist 44 | U2OS cAMP counter 41 | MC4R cAMP antag 68
CC(N)Cc1c[nH]c2ccc(OCc3cccs3)cc12 (stereo not given)	AHR act 80, HTR2A ag 22 | AHR act cf 51 | PXR counter 11 | MOR ag counter inactive | m5-HT2A ag conf inactive
Cc1ccccc1N1C(=O)NC(=O)/C(=C\c2cnn(-c3ccccc3)c2)C1=O	MC4R antagonist 41 | U2OS cAMP counter 14 | MC4R cAMP antag inactive
O=C1NCN(c2ccccc2)C12CCN(C(c1ccccc1)c1nnnn1Cc1ccccc1)CC2 (stereo not given)	none (no result: AHR act, GAA850 FXN act, MC4R barr agon, MC4R antagonist)
O=C1NC(=O)C(=Cc2ccc(-c3ccc(F)cc3O)o2)C(=O)N1	MC4R antagonist 53 | U2OS cAMP counter 13 | MC4R cAMP antag 29
Cc1ccc(/C=C2\C(=O)NC(=O)N(Cc3ccccc3Cl)C2=O)o1	none
O=C1NC(=O)N(Cc2ccccc2Cl)C(=O)/C1=C/c1cccs1	MC4R antagonist 36 | U2OS cAMP counter 16 | MC4R cAMP antag 30
O=C1NC(=O)N(Cc2ccc(F)cc2)C(=O)/C1=C/c1cccs1	MC4R antagonist 68 | U2OS cAMP counter inactive | MC4R cAMP antag inactive
COc1ccc(S(=O)(=O)NC(CC(=O)N2CCC3(CC2)OCCO3)C(C)C)cc1 (stereo not given)	none
COC1C(O)C(C)OC(OC2C(Oc3cccc4c(O)c5c(=O)oc6ccc(C)c7c(=O)oc(c34)c5c67)OC(C)C(O)C2O)C1O (stereo not given)	none (no result: AHR act)
